From ChEMBL document CHEMBL2390929, “New nitric oxide donating 1,2,4-triazole/oxime hybrids: synthesis, investigation of anti-inflammatory, ulceroginic liability and antiproliferative activities” (Bioorg Med Chem, 2013)

Columns and labels:
HT-29 = test: Cytotoxicity against human HT-29 cells assessed as cell growth at 10^-5 M after 48 hrs by SRB assay; type: functional; conditions: HT-29, 48 h, read-out: Activity
Summary of the method: (§1)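 NCI 60-cell-line primary one-dose screen across nine tumour subpanels. Compound added at a single concentration of 10^-5 M and cultures incubated 48 h. Endpoint was sulforhodamine B protein staining read spectrophotometrically, with growth expressed as percent of untreated control cells.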

SNB-75 = test: Cytotoxicity against human SNB75 cells assessed as cell growth at 10^-5 M after 48 hrs by SRB assay; type: functional; conditions: SNB-75, 48 h, read-out: Activity
Summary of the method: (§2)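 NCI-60 one-dose screen across nine tumour subpanels. Each agent added once at 10^-5 M, cultures incubated 48 h. Endpoint is sulforhodamine B protein staining read spectrophotometrically. Output is percent growth of treated cells relative to untreated controls.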

MDA-MB-468 = test: Cytotoxicity against human MDA-MB-468 cells assessed as cell growth at 10^-5 M after 48 hrs by SRB assay; type: functional; conditions: MDA-MB-468, 48 h, read-out: Activity; summary of the method: as §1
RPMI-8226 = test: Cytotoxicity against human RPMI8226 cells assessed as cell growth at 10^-5 M after 48 hrs by SRB assay; type: functional; conditions: RPMI-8226, 48 h, read-out: Activity; summary of the method: as §1
[1] = Induction of nitric oxide release in phosphate buffer at pH 7.4 at 0.1 mM after 5 hrs by Griess method in presence of 0.5 mM of N-acetylcysteine; type: physicochemical; conditions: pH 7.4, 5 h, 100 µM
Summary of the method: (§3)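 Compound in DMF diluted to final 10^-4 M in 1:1 50 mM phosphate buffer pH 7.4/MeOH with 5×10^-4 M N-acetylcysteine, 37 °C. Aliquot mixed with Griess reagent, 10 min at room temperature, A546 read. Nitrite quantified against sodium nitrite standards (10–80 nmol/mL); NO expressed as mol/mol. n = 4 reaction mixtures per compound.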

SK-OV-3 = test: Cytotoxicity against human SKOV3 cells assessed as cell growth at 10^-5 M after 48 hrs by SRB assay; type: functional; conditions: SK-OV-3, 48 h, read-out: Activity; summary of the method: as §2
SF-295 = test: Cytotoxicity against human SF295 cells assessed as cell growth at 10^-5 M after 48 hrs by SRB assay; type: functional; conditions: SF-295, 48 h, read-out: Activity; summary of the method: as §1
MCF7 = test: Cytotoxicity against human MCF7 cells assessed as cell growth at 10^-5 M after 48 hrs by SRB assay; type: functional; conditions: MCF7, 48 h, read-out: Activity; summary of the method: as §1
NCI/ADR-RES = test: Cytotoxicity against human NCI/ADR-RES cells assessed as cell growth at 10^-5 M after 48 hrs by SRB assay; type: functional; conditions: read-out: Activity; summary of the method: as §1
HL-60(TB) = test: Cytotoxicity against human HL-60(TB) cells assessed as cell growth at 10^-5 M after 48 hrs by SRB assay; type: functional; conditions: HL-60, 48 h, read-out: Activity
Summary of the method: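 NCI 60-cell-line one-dose screen: compound added to cultures at a single concentration of 10^-5 M, incubated 48 h. End point by sulforhodamine B protein staining, read spectrophotometrically. Value is percent growth of treated cells relative to untreated control cells.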

[2] = Cytotoxicity against human EKVX cells assessed as cell growth at 10^-5 M after 48 hrs by SRB assay; type: functional; conditions: read-out: Activity; summary of the method: as §1
Rattus norvegicus = test: Antiinflammatory activity in albino rat assessed as inhibition of carrageenan-induced paw edema at 0.28 mmol/kg, po after 2 hrs relative to control; type: functional
Summary of the method: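 Adult male albino rats (120–140 g), four per group, fasted 24 h with water allowed. Test agent suspended in 0.5% w/v aqueous CMC and given orally at 0.28 mmol/kg; controls received CMC alone. After 30 min, 0.1 mL fresh 1% carrageenan in saline was injected subplantar into the right hind paw and saline into the left. Paw thickness was measured by Vernier caliper; % inhibition = [(VR−VL)control − (VR−VL)treated]/(VR−VL)control ×100. Mean ± SEM, one-way ANOVA.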

[3] = Induction of nitric oxide release in phosphate buffer at pH 7.4 at 0.1 mM after 6 hrs by Griess method in presence of 0.5 mM of N-acetylcysteine; type: physicochemical; conditions: pH 7.4, 6 h, 100 µM; summary of the method: as §3
HOP-62 = test: Cytotoxicity against human HOP62 cells assessed as cell growth at 10^-5 M after 48 hrs by SRB assay; type: functional; conditions: HOP-62, 48 h, read-out: Activity; summary of the method: as §1
SNB-19 = test: Cytotoxicity against human SNB19 cells assessed as cell growth at 10^-5 M after 48 hrs by SRB assay; type: functional; conditions: SNB-19, 48 h, read-out: Activity; summary of the method: as §2
UO-31 = test: Cytotoxicity against human UO31 cells assessed as cell growth at 10^-5 M after 48 hrs by SRB assay; type: functional; conditions: UO-31, 48 h, read-out: Activity; summary of the method: as §2
ACHN = test: Cytotoxicity against human ACHN cells assessed as cell growth at 10^-5 M after 48 hrs by SRB assay; type: functional; conditions: read-out: Activity; summary of the method: as §1
MDA-MB-231 = test: Cytotoxicity against human MDA-MB-231 cells assessed as cell growth at 10^-5 M after 48 hrs by SRB assay; type: functional; conditions: MDA-MB-231, 48 h, read-out: Activity; summary of the method: as §1
786-0 = test: Cytotoxicity against human 786-0 cells assessed as cell growth at 10^-5 M after 48 hrs by SRB assay; type: functional; conditions: 786-0, 48 h, read-out: Activity; summary of the method: as §1
NCI-H460 = test: Cytotoxicity against human NCI-H460 cells assessed as cell growth at 10^-5 M after 48 hrs by SRB assay; type: functional; conditions: NCI-H460, 48 h, read-out: Activity; summary of the method: as §1
CAKI-1 = test: Cytotoxicity against human CAKI-1 cells assessed as cell growth at 10^-5 M after 48 hrs by SRB assay; type: functional; conditions: CAKI-1, 48 h, read-out: Activity; summary of the method: as §1
U-251 = test: Cytotoxicity against human U251 cells assessed as cell growth at 10^-5 M after 48 hrs by SRB assay; type: functional; conditions: U-251, 48 h, read-out: Activity; summary of the method: as §2
IGROV-1 = test: Cytotoxicity against human IGROV1 cells assessed as cell growth at 10^-5 M after 48 hrs by SRB assay; type: functional; conditions: IGROV-1, 48 h, read-out: Activity; summary of the method: as §1
SF-268 = test: Cytotoxicity against human SF268 cells assessed as cell growth at 10^-5 M after 48 hrs by SRB assay; type: functional; conditions: SF-268, 48 h, read-out: Activity; summary of the method: as §1
SR = test: Cytotoxicity against human SR cells assessed as cell growth at 10^-5 M after 48 hrs by SRB assay; type: functional; conditions: read-out: Activity; summary of the method: as §2
Malme-3M = test: Cytotoxicity against human MALME-3M cells assessed as cell growth at 10^-5 M after 48 hrs by SRB assay; type: functional; conditions: read-out: Activity; summary of the method: as §1
NCI-H522 = test: Cytotoxicity against human NCI-H522 cells assessed as cell growth at 10^-5 M after 48 hrs by SRB assay; type: functional; conditions: NCI-H522, 48 h, read-out: Activity; summary of the method: as §1
OVCAR-4 = test: Cytotoxicity against human OVCAR4 cells assessed as cell growth at 10^-5 M after 48 hrs by SRB assay; type: functional; conditions: OVCAR-4, 48 h, read-out: Activity; summary of the method: as §1
OVCAR-8 = test: Cytotoxicity against human OVCAR8 cells assessed as cell growth at 10^-5 M after 48 hrs by SRB assay; type: functional; conditions: OVCAR-8, 48 h, read-out: Activity; summary of the method: as §1

| Structure (SMILES) | growth at 10 µM (HT-29) [%] | growth at 10 µM (SNB-75) [%] | growth at 10 µM (MDA-MB-468) [%] | growth at 10 µM (RPMI-8226) [%] | Activity [1] [mol/mol] | growth at 10 µM (SK-OV-3) [%] | growth at 10 µM (MCF7) [%] | growth at 10 µM (NCI/ADR-RES) [%] | growth at 10 µM (HL-60(TB)) [%] | growth at 10 µM [2] [%] | inhibition in vivo at 280 µmol/kg (Rattus norvegicus) [%] | Activity [3] [mol/mol] | growth at 10 µM (HOP-62) [%] | growth at 10 µM (SNB-19) [%] | growth at 10 µM (UO-31) [%] | growth at 10 µM (ACHN) [%] | growth at 10 µM (MDA-MB-231) [%] | growth at 10 µM (786-0) [%] | growth at 10 µM (NCI-H460) [%] | growth at 10 µM (CAKI-1) [%] | further results |
| --- | --- | --- | --- | --- | --- | --- | --- | --- | --- | --- | --- | --- | --- | --- | --- | --- | --- | --- | --- | --- | --- |
| O/N=C(/CSc1nnc(-c2ccccc2)n1-c1ccccc1)c1ccccc1 | 91.6 | 115 | 93 | 85.6 | 0.15 | 103 | 129 | 100 | 92.2 | 95.4 | 63 | 0.09 | 109 | 84.8 | 77.4 | 117 | 68.4 | 109 | 97.3 | 85.4 | growth at 10 µM (SF-295): 88%; growth at 10 µM (U-251): 82.3%; growth at 10 µM (IGROV-1): 108%; growth at 10 µM (SF-268): 104%; growth at 10 µM (SR): 92.8%; growth at 10 µM (Malme-3M): 100%; growth at 10 µM (NCI-H522): 98.5%; growth at 10 µM (OVCAR-4): 86.6%; growth at 10 µM (OVCAR-8): 93.2% |
| COc1ccc(-c2nnc(SC/C(=N/O)c3ccccc3)n2-c2ccccc2)cc1 | 95.1 | 103 | 96.5 | 73.5 | 0.15 | 111 | 104 | 97.9 | 95.9 | 102 | 63 | 0.12 | 111 | 97.3 | 87.1 | 107 | 117 | 93.3 | 106 | 96.5 | growth at 10 µM (SF-295): 89.5%; growth at 10 µM (U-251): 98.6%; growth at 10 µM (IGROV-1): 101%; growth at 10 µM (SF-268): 117%; growth at 10 µM (SR): 75.9%; growth at 10 µM (Malme-3M): 96.5%; growth at 10 µM (NCI-H522): 81.6%; growth at 10 µM (OVCAR-4): 86.4%; growth at 10 µM (OVCAR-8): 102% |
| COc1ccc(-c2nnc(SC/C(=N/O)c3ccccc3)n2-c2ccccc2)cc1OC | 97.5 | 91.4 | 107 | 69.4 | 0.23 | 103 | 100 | 93.2 | 68.2 | 101 | 61 | 0.17 | 99.2 | 101 | 80.1 | 95.4 | 87.5 | 102 | 114 | 98.4 | growth at 10 µM (U-251): 101%; growth at 10 µM (IGROV-1): 106%; growth at 10 µM (SF-268): 110%; growth at 10 µM (SR): 85.1%; growth at 10 µM (Malme-3M): 93.7%; growth at 10 µM (NCI-H522): 88.8%; growth at 10 µM (OVCAR-4): 90.4%; growth at 10 µM (OVCAR-8): 90.7% |
